Source: PubChem (several laboratories)
SUMO HTRF inh – inhibitors of in vitro SUMOylation cascade, primary screen, biochemical, HTRF, uHTS; SUMO-conjugating enzyme UBC9 (Homo sapiens), P63279; HTRF SUMOylation assay, SAE1/SAE2 + UBC9; inhibition, % at 35 µM; 290,000 tested, 0.36% active; in the data active = inhibition above about 50%, passing the limit was not always enough
Target sequence (P63279 whole entry, looked up): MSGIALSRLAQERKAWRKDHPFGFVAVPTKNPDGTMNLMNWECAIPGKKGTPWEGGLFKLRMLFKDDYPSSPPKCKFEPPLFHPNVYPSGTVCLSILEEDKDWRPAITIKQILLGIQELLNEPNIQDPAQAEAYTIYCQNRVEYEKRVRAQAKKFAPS
NS3 helicase inh – inhibitors of HCV NS3 helicase, primary screen, biochemical, Cy5 molecular beacon fluorescence; Hepatitis C virus NS3 helicase; NS3 helicase DNA unwinding; inhibition, % at 10.9 µM; 290,000 tested, 0.56% active;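 active = inhibition above the mean of all tested compounds plus 3 SD, set per campaign, cut at about 35% in these data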;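 also: 0% = DMSO wells and 100% = thioflavine S control wells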
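Control set: DMSO versus 110 µM thioflavine S; Material: NS3 helicase fragment of HCV; Measured by: Cy5 fluorescence at 0 and 60 min, beacon hairpin quenching; Read-out basis: percent inhibition from t60/t0 fluorescence ratio; Times: reaction time 60 min, 25 °C; Repeats: single replicate; Compound dosing: single dose, 10.9 µM nominal final, DMSO 0.8% final.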
DNA FID counter-1 – compounds displacing fluorescent DNA intercalator, primary screen, artefact control for HCV NS3 helicase inhibitor project, biochemical, FID fluorescence; DNA fluorescent intercalator displacement; inhibition, % at 7.9 µM; 290,000 tested, 0.17% active; AID 1845, 2009;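 also: 0% = vehicle and 100% = reference compound; higher means more ethidium bromide displaced from hairpin DNA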
IMP-1 inhibitor – IMP-1 metallo-beta-lactamase inhibitors, primary screen, biochemical, epi-absorbance readout, Pseudomonas aeruginosa enzyme. metallo-beta-lactamase IMP-1 (Pseudomonas aeruginosa). purified IMP-1, nitrocefin hydrolysis, epi-absorbance fluorescence. inhibition, % at 5.6 µM. 290,000 tested, 0.45% active;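 active = inhibition above the mean plus 3 SD of all compounds in the same screening run, cut at about 4.5% in these data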;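 also: 0% = IMP-1 with DMSO and 100% = DMSO wells lacking enzyme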
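assay system = purified recombinant IMP-1 metallo-beta-lactamase enzyme | schedule = 15 min preincubation plus 25 min reaction at 25 °C | signal = Epi-absorbance fluorescence, 480 nm excitation, 530 nm emission | read-out basis = percent inhibition from optical density relative to buffer-blank wells | controls = IMP-1 with DMSO as 0%, enzyme-free DMSO as 100%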
VIM-2 inh – VIM-2 metallo-beta-lactamase inhibitors, primary screen, biochemical, epi-absorbance readout, Pseudomonas aeruginosa enzyme. purified VIM-2, nitrocefin hydrolysis, epi-absorbance fluorescence. 290,000 tested, 0.89% active. inhibition, % at 5.6 µM;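 active = inhibition above the mean of all tested compounds plus 3 SD, cutoff set per screening run, cut at about 7.5% in these data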;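 also: red hydrolysis product quenches plate fluorescence so inhibitors raise well fluorescence; 0% = enzyme with DMSO and 100% = DMSO without enzyme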
NS3 hel confirm – HCV NS3 helicase inhibitors, retest, confirmation, biochemical, Cy5 molecular beacon fluorescence, triplicate | NS3 helicase DNA unwinding | AID 1943, 2009 | shares compounds with NS3 helicase inh | 1,600 tested, 31% active | inhibition, % at 10.9 µM;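 active = inhibition above the mean of all tested compounds plus 3 SD, cutoff set per campaign, cut at about 36% in these data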
DNA FID counter-2 – compounds displacing fluorescent DNA intercalator, artefact control for HCV NS3 helicase inhibitor project, biochemical, FID fluorescence, triplicate; inhibition, % at 7.9 µM; shares compounds with NS3 helicase inh; 1,600 tested, 4% active; DNA fluorescent intercalator displacement;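 also: 0% = vehicle and 100% = reference compound; higher means more displacement of ethidium bromide from the DNA hairpin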
FID counter DR – compounds displacing fluorescent intercalator from DNA, dose response, counter-screen for HCV NS3 helicase inhibitor project, biochemical, fluorescence; 120 tested, under 10 active; shares compounds with NS3 helicase inh; fluorescent intercalator displacement from DNA; IC50, µM; call rule not given here
Active calls of the source: *; nt = not tested or not shown. This is a sample that favours compounds with a hit; in the whole collection about 2.1% have one here. Rule as the data show it, unless noted: active = inhibition above about 37%; inactive = the rest.

SMILES | SUMO HTRF inh | NS3 helicase inh | DNA FID counter-1 | IMP-1 inhibitor | VIM-2 inh | NS3 hel confirm | DNA FID counter-2 | others
CC(C)c1ccc(SCc2noc(C(=O)NCC3CCCO3)c2C(=O)O)cc1 (stereo not given) | -16 | 41* | -35 | -1 | 3 | 36 | -19
CCCCCCCc1nn2c(=O)cc(O)nc2s1 | 5 | 36* | -16 | -3 | -3 | -19 | 8
CC(C)C1OC(c2cccc(NC(=O)c3cccs3)c2)OCC1(C)C (stereo not given) | -6 | -12 | -19 | -4 | -6 | nt | nt
CCN(CC)C(=O)c1ccc2nc3ccccc3nc2c1 | 15 | 2 | -1 | -2 | 2 | nt | nt
O=C(Nc1ccc(C(=O)NCCCN2CCN(c3ccccc3)CC2)cc1)C1=CSCCO1 | -1 | -25 | 25 | -3 | -1 | nt | nt
Cc1ccc2nc(N(CCCN(C)C)C(=O)c3sc4ccccc4c3Cl)sc2c1 | 7 | -19 | 1 | -1 | -1 | nt | nt
CCOC(=O)Cc1cc(=O)n2[nH]cc(-c3ccc(Cl)cc3)c2n1 | 9 | 64* | -12 | -5 | -4 | 84* | 13
Cc1cc(=O)oc2c(C)c(OC(C)C(=O)NC(Cc3c[nH]c4ccc(O)cc34)C(=O)O)ccc12 (stereo not given) | 13 | 16 | -18 | -3 | 0 | nt | nt
O=C(O)c1cc(N/N=C/C=C/c2ccccc2[N+](=O)[O-])ccc1Cl | -1 | 43* | -22 | -1 | 2 | 52* | -3
CCc1nnc(NS(=O)(=O)c2ccc(NC(=S)NC(=O)c3ccc(Br)cc3)cc2)s1 | 19 | 58* | -21 | 0 | -2 | 49* | 10
Cn1c(C(=O)NC2CCCCC2)cc2c(=O)n(C)c3ccccc3c21 | 18 | 15 | -10 | -5 | 1 | nt | nt
Cc1cc(NC(=O)COC(=O)CCS(=O)(=O)c2cc(Cl)ccc2Cl)no1 | -2 | -7 | -17 | -5 | -4 | nt | nt
O=c1[nH][nH]c2c(N=Cc3ccccc3O)ccc(F)c12 | 66* | 53* | -7 | 0 | 0 | 18 | 24
O=[N+]([O-])c1ccccc1/C=N/n1c(C2CCCCC2)n[nH]c1=S | 0 | 6 | -8 | -5 | -2 | nt | nt
O=[N+]([O-])c1cnc(Nc2ccccc2)nc1Nc1ccccc1 | 22 | 7 | -1 | -4 | -4 | nt | nt
O=C(O)C1Nc2c(O)cc(Cl)c([N+](=O)[O-])c2C2C=CCC12 (stereo not given) | 99* | 70* | 4 | -4 | 3 | 79* | 22
Cc1cc(C)n2nc(C)c(Br)c2n1 | 19 | 12 | -1 | -2 | -1 | nt | nt
Cc1cccc(C(=O)NNC(=O)c2cccc(C)c2)c1 | 6 | 7 | 0 | 0 | -1 | nt | nt
COc1ccc(C2c3sc(=O)[nH]c3SC3C4CCC(C4)C23)cc1 (stereo not given) | 7 | 28 | -25 | -2 | 2 | nt | nt
COc1cc(OC)c(C(=O)Nc2cccc3ccccc23)cc1OC | -7 | -6 | -21 | 1 | 1 | nt | nt
CCOC(=O)C1=C(c2ccccc2)N=c2s/c(=C\c3ccco3)c(=O)n2C1c1cccs1 (stereo not given) | 40 | 48* | -19 | 0 | -3 | 24 | -2
Cc1cccc(NC(=O)CCCn2cc([N+](=O)[O-])cn2)n1 | 1 | -21 | -2 | 0 | 1 | nt | nt
CC(NC(=O)c1ccc(C#N)cc1)C1CC2CCC1C2 (stereo not given) | 4 | 15 | -3 | -1 | -1 | nt | nt
CCCc1nc2cc3c(cc2[nH]1)n(C)c(=O)n3C | 13 | 10 | -1 | 1 | 1 | nt | nt
